Screening data (PubChem)
proKLK7 act = proKLK7 (human) activation, primary screen; purified proKLK7, EDANS-DABCYL substrate fluorescence; 100% is mature enzyme control, 0% vehicle; activation, % at 7 µM; actives 0.9% (n = 370,000); AID 652039;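 active = activation above the mean of all tested compounds plus 3 SD, computed per campaign excluding outliers beyond control limits, cut at about 13% in these data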
RanGTP-Imp inh = disruptors of Ran-importin-beta complex formation – biochemical, FRET, CFP-Ran, YFP-importin-beta, homogeneous, primary screen; cell-free CFP-Ran/YFP-importin-beta FRET ratio; inhibition, % (concentration not given with the values); actives 1.1% (n = 300,000);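 active = more than half of the replicate wells show a fall in the fluorescence ratio signal beyond about 16%, limit read from the data, passing the limit was not always enough; inconclusive = exactly half of the replicate wells pass the set limit; inactive = fewer than half of replicates pass the limit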;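 note: 0% = DMSO wells and 100% = Ran loaded with GDP instead of GTP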
Runt-CBFb FRET = Runt domain-CBFb interaction inhibition; inhibition, % at 20 µM; Cerulean-Runt/Venus-CBFb FRET ratio 530/480, 1 h; AID 1496; actives 0.46% (n = 220,000); Q01196+Q13951;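 active = inhibition over about 50% at 20 µM in the single-dose screen, limit read from the data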;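 note: 0% = DMSO wells and 100% = excess unlabeled CBFb competitor control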
Target sequence (Q01196 whole entry, looked up, the tested form may be a part): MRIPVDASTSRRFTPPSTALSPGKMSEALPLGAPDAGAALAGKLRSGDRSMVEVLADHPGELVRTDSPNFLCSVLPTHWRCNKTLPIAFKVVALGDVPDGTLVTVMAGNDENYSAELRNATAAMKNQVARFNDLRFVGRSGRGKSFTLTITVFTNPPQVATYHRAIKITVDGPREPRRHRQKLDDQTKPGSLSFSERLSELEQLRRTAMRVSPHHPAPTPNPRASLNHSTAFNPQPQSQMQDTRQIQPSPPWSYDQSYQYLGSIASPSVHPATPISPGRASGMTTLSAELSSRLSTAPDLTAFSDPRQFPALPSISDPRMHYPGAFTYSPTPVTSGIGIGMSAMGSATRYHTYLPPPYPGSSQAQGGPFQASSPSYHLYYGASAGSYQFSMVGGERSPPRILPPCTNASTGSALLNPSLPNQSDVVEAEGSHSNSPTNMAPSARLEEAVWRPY
Target sequence (Q13951 whole entry, looked up, the tested form may be a part): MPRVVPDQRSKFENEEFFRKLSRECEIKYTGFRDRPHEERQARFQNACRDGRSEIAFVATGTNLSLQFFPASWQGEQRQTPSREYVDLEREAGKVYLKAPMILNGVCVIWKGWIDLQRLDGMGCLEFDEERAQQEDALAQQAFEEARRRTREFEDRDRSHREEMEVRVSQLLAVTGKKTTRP
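Schedule: protein complex preformed 1 h, compound exposure 1 h, room temperature, dark; test system: Cerulean-labeled Runt domain protein; amount: 100 nM per protein; buffer or medium: Tris 50 mM pH 7.5, KCl, K2SO4, 0.01% BSA; read-out: loss of energy transfer signal; detection: FRET fluorescence; controls: 5 µM unlabeled CBFb as full-inhibition high control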
Runt-SMMHC FRET = blocks binding of human RUNX1 Runt domain to CBFb-SMMHC; actives 0.74% (n = 220,000); Cerulean-Runt/Venus-CBFb-SMMHC FRET ratio 530/480, 1 h; inhibition, % at 20 µM;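 active = mean inhibition across duplicate retests at 20 µM reaching about 50%, limit read from the data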;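 note: 0% = DMSO wells and 100% = wells with excess untagged CBFb-SMMHC; inhibitors lower the FRET ratio by blocking Runt binding to CBFb-SMMHC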
Wee1 degr inh = inhibitors of human Wee1 degradation. actives 1.2% (n = 220,000). HeLa Luc-Wee1K328M stability, luciferase luminescence; 100% = proteasome inhibitor MG132 effect. reporter increase, % at 5 µM. P30291;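 active = activation above the mean of all tested compounds plus 3 SD, set per screening run, cut at about 8.8% in these data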;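 note: cells exposed to compound for 20 h before luminescence read; 0% = DMSO alone and 100% = MG132 at 30 µM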
AI-2 QS mod = modulates the Vibrio harveyi AI-2 quorum sensing system; actives 0.4% (n = 300,000); Vibrio harveyi JMH597 AI-2 luminescence/OD600 ratio, 9 h; stronger effect = lower value; strain lacks LuxN and CqsS sensors; 0 = neutral-control median; AID 2094; activity change, % at 7.5 µM; in the data active = activity change below about -75%, passing the limit was not always enough; inconclusive = no clear call, values can overlap the other calls;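 note: luminescence divided by OD600 gain over 9 h not by final OD600 alone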
KLK7 act conf = proKLK7 activation, confirmation; activation, % at 7 µM; actives 68% (n = 3,200); purified proKLK7, EDANS-DABCYL substrate fluorescence; scaled: vehicle 0, mature enzyme 100; shares compounds with proKLK7 act;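 active = activation, as change over the incubation, above the mean of all tested compounds plus 3 SD, cut at about 13% in these data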
EDANS interfere = optically interferes with EDANS-DABCYL signal, flagging KLK7 hits; shares compounds with proKLK7 act; EDANS-DABCYL substrate fluorescence interference, no enzyme, 4 h; solvent 0%, active enzyme control 100%; activation, % at 7 µM; actives 80% (n = 3,200);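 active = activation above the all-compound mean plus 3 SD, ignoring values outside control-based bounds, cut at about 4.8% in these data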;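 note: value is the 4 h activation minus the activation read at time zero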
K7 EDANS ctr = EDANS fluorescence interference in dose response, no enzyme; shares compounds with proKLK7 act; EDANS-DABCYL peptide fluorescence interference; EC50, µM; actives 20% (n = 250);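 active = compounds that raise the fluorescence signal in this interference counterscreen, with EC50 at or below 10 µM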;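 note: intact quenched peptide substrate alone read at 355 nm excitation and 520 nm emission; signal is fluorescence gain from T0 to T4 after four hours at room temperature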
Starred values were filed as active, the others as inactive; i = inactive; ? = inconclusive; · = no result shown. A selection: hits, their analogues and other compounds. The true share with any hit is near 2.9%.

SMILES	proKLK7 act	RanGTP-Imp inh	Runt-CBFb FRET	Runt-SMMHC FRET	Wee1 degr inh	AI-2 QS mod	KLK7 act conf	EDANS interfere	others
C=CCNC(=S)NNC(=O)c1cccn(Cc2ccc(Cl)c(Cl)c2)c1=O	22*	2	0	5	0	8	33*	36*
O=C(O)CCC(=O)c1ccc2ccc3cccc4ccc1c2c34	26*	5	28	69*	2	39	62*	65*
O=c1c2ccccc2n(CC(O)CN2CCCCC2)c2ccccc12 (configuration not stated)	34*	96*	61*	81*	2	28	29*	29*
O=C(Nc1ncccn1)c1ccc([N+](=O)[O-])o1	817*	-13	-2	-19	4	-68	834*	835*
CCn1ncc(-c2ccnc3cc(C(=O)O)nn23)c1C	13*	-10	-2	-17	0	10	39*	44*
Cc1c(Cl)cccc1NC(=S)N1CCN(S(=O)(=O)c2cccs2)CC1	0	-2	0	-2	3	-7	·	·
CCNC(=S)NNC(=O)c1cc(Br)cs1	13*	8	2	0	0	8	6	6.5*
CN1CCN(Cc2c(O)c(Cl)cc3c(-c4ccccc4)cc(=O)oc23)CC1	17*	0	-2	39	3	-1	14*	11*
COC(=O)C1=CN(C(C)C)C=C(C(=O)OC)C1c1cccc(OC)c1	39*	66*	72*	-16	-1	15	3	-4
CCOc1ccc(C(C(=O)NC2CCCCC2)N(C(=O)Cc2cccs2)c2ccc(-n3cnnn3)c(OC)c2)cc1 (configuration not stated)	1	0	-3	-2	0	7	·	·
O=C(Oc1ccc2ccc(=O)oc2c1)c1ccccc1	242*	10	·	·	·	-10	589*	593*
CCNC(=O)n1cc(-n2cncn2)c(-c2ccc(Cl)cc2)n1	0	0	-2	-1	2	7	·	·
Cc1ccc(/C=C2\Sc3ccccc3C2=O)s1	0	-2	-8	-16	5	24	·	·
CCOC(=O)[C@H](CCc1ccccc1)N[C@@H](C)C(=O)N1Cc2cc(OC)c(OC)cc2C[C@H]1C(=O)O	1	·	·	·	·	·	·	·
CS(=O)(=O)Nc1nnc(CCc2ccccc2)s1	0	0	·	·	·	13	·	·
COc1cccc(CO[C@H]2C=C[C@@H](c3ccccc3)O[C@@H]2CO)c1	0	·	·	·	·	·	·	·
CC(=O)c1cccc(OC(=O)c2ccccc2)c1	0	·	·	·	·	·	·	·
Cc1ccc(O)c(C(=O)c2cnn(C(=O)Cc3csc(C)n3)c2)c1	20*	·	-2	3	-3	·	54*	53*
CN(C)CCCNc1oc(-c2cccc(Cl)c2)nc1C#N	51*	0	-1	-1	-1	20	17*	26*
Cc1ccc(NC(=O)C2=CC(c3cccs3)=NS(=O)(=O)N2C)cc1	18*	-2	·	·	·	8	22*	13*	K7 EDANS ctr=i
CN(C)Cc1c(O)ccc2c(-c3ccccc3)cc(=O)oc12	13*	4	-17	-49	4	6	26*	25*
O=C1Nc2ccccc2C1Cc1ccccn1 (configuration not stated)	0	1	1	0	2	16	·	·
O=C(N/N=C/c1sc(N2CCOCC2)nc1-c1ccccc1)c1ccccc1O	-3	6	0	13	1	30	·	·
CCc1noc(C)c1C(=O)NNC(=O)c1ccc(N(CC)CC)cc1	0	·	·	·	·	·	·	·
CCC1(C)Cc2ccccc2-c2nc(NN)[nH]c(=O)c21 (configuration not stated)	3	3	·	·	·	-9	·	·
SMILES	proKLK7 act	RanGTP-Imp inh	Runt-CBFb FRET	Runt-SMMHC FRET	Wee1 degr inh	AI-2 QS mod	KLK7 act conf	EDANS interfere	others
COc1ccc(C)cc1NS(=O)(=O)c1ccc2c(c1)N(C)CCO2	0	-1	·	·	·	9	·	·
O=c1cc(CN2CCc3ccccc32)c2ccc(O)cc2o1	19*	43*	15	24	1	-19	41*	45*
COc1cc2c(cc1OC)CN(C(=O)NS(=O)(=O)c1ccc(C)cc1)CC2	20*	3	0	2	-1	19	4	1
COc1ccc(NC(=O)N(C)[C@H]2C[C@H]3c4[nH]c5ccccc5c4CCN3C(=O)[C@H]2CO)cc1	24*	·	·	·	·	·	3	3
COC(=O)COc1ccc(-c2ccc(F)cc2)cc1C=O	13*	-2	·	-2	4	28	-26	-30
N#CCOc1coc(CN2CCN(c3ccccc3)CC2)cc1=O	0	?	·	·	·	22	·	·
C[C@H]1COc2cc(Br)ccc2S(=O)(=O)N1Cc1cn(Cc2ccc(C(F)(F)F)cc2)nn1	0	·	·	·	·	·	·	·
COc1ccccc1-c1cc(-c2ccccc2)nc(=O)[nH]1	18*	-1	·	·	·	9	10	14*
Cc1[nH]c2ccccc2c1C(=O)CSC(=S)N1CCCCC1	0	1	1	1	0	26	·	·
CCOC(=O)NC1(NC2CCCCC2)Oc2ccccc2O1	0	2	48	35	-3	10	·	·
CCOC(=O)NN1C(=O)c2ccccc2NC1c1ccccc1 (configuration not stated)	20*	-3	4	5	3	-6	21*	24*
CCOC(=O)c1c(-c2ccccc2)oc2ccc(OCC(O)CN(C)C)cc12 (configuration not stated)	17*	-3	·	·	·	7	-13	-11
CCCNC(=S)Nc1ccc2nc(-c3ccccn3)c(-c3ccccn3)nc2c1	16*	28*	·	-23	-1	22	44*	54*
Cc1ccc(-c2onc3ccc(C4(C)OCCO4)cc23)cc1	-1	7	1	-3	1	2	·	·
